Data as given in ChEMBL document CHEMBL5712087, “Targeting bromodomain-containing protein 4 (BRD4) inhibits MYC expression in colorectal cancer cells” (Neoplasia, 2019).
Activity calls are given as the source filed them. The calls are words filed in the database; no cut-off is given here.

How the values were obtained:
Type in all cases: cell-based
[1] = biological target: T1, Protein cereblon/Bromodomain-containing protein 4 (Homo sapiens) (UniProt O60885+Q96SW2); assay: PROTAC activity at BRD4/Cereblon in human LS174T cells assessed as complete BRD4 protein degradation at […] for 24 hrs by Western blot analysis
T1 sequence (Q96SW2 whole entry, looked up, other chains not shown): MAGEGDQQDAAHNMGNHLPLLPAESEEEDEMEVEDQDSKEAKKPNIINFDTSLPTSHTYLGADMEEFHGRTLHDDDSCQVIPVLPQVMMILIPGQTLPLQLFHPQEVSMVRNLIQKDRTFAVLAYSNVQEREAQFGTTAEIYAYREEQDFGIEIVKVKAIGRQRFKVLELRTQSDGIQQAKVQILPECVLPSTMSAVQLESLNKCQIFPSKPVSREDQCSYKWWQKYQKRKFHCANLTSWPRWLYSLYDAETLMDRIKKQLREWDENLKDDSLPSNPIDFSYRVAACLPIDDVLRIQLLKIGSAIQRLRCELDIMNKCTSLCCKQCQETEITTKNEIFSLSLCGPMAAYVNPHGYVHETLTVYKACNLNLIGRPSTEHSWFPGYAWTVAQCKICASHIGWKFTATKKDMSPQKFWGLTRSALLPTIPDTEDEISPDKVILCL
Method in brief: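 Cells treated 24 h across 1 nM–10 µM range (fibroblasts at 500/1000 nM). Immunoblot: RIPA lysate with 2.5 mmol/l DTT, 15 µg per lane on 10% SDS-PAGE, nitrocellulose, 5% milk block 1 h. BRD4 or MYC primary 1:1,000 overnight at 4 °C, HRP secondary 1:10,000 for 60 min; GAPDH/β-actin loading control; ECL detection.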

[2] = biological target: T1, Protein cereblon/Bromodomain-containing protein 4 (Homo sapiens); assay: PROTAC activity at BRD4/Cereblon in human DLD-1 cells assessed as decrease in BRD4 protein degradation at 5 to 10 uM for 24 hrs by Western blot analysis; details: dose 5-10 µM
Method in brief: (§1)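 Eight CRC lines exposed 24 h to PROTAC at 5 or 10 µM (stocks 2 mM in DMSO, diluted in PBS or medium). Lysis in RIPA with protease/phosphatase inhibitors and 2.5 mmol/l DTT; 15 µg protein on 10% SDS-PAGE, semi-dry transfer to nitrocellulose. Anti-BRD4 or anti-MYC at 1:1,000 overnight at 4 °C; GAPDH or β-actin loading control; chemiluminescence.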

[3] = biological target: T1, Protein cereblon/Bromodomain-containing protein 4 (Homo sapiens); assay: PROTAC activity at BRD4/Cereblon in human HCT116 p53-/- cells assessed as decrease in BRD4 protein degradation at 5 to 10 uM for 24 hrs by Western blot analysis; details: HCT-116, dose 5-10 µM; method in brief: as §1
[4] = biological target: T1, Protein cereblon/Bromodomain-containing protein 4 (Homo sapiens); assay: PROTAC activity at BRD4/Cereblon in human LS174T-dbet1 resistant cells assessed as MYC mRNA level at 500 to 1000 nM for 24 hrs by RT-qPCR analysis; details: dose 500-1000 nM
Method in brief: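 Total RNA from 10^6 cells after 24 h treatment, Trizol-extracted and integrity-checked. 0.7 µg reverse transcribed, then SYBR-type qPCR: 95 °C 5 min, 40 cycles of 95 °C 15 s/60 °C 60 s. Melting curves checked. MYC or BRD4 normalised to PPIA and ACTB by ΔΔCq. At least three experiments; means ± SD.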

[5] = biological target: T2, von Hippel-Lindau disease tumor suppressor/Bromodomain-containing protein 4 (Homo sapiens) (UniProt O60885+P40337); assay: PROTAC activity at BRD4/VHL E3 ligase in human LS174T cells assessed as BRD4 protein degradation at 100 to 1000 nM for 24 hrs by Western blot analysis; details: dose 100-1000 nM
T2 sequence (P40337 whole entry, looked up, other chains not shown): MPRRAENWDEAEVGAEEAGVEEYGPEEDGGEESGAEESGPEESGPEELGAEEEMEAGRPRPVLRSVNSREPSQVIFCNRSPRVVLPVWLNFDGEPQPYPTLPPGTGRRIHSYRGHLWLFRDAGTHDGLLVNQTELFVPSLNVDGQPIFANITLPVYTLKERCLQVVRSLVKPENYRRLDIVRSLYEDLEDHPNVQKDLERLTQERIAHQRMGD
Method in brief: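 LS174t cells (RPMI 1640, 10% FCS) were exposed to 1 nM–10 µM for 24 h. Lysates in RIPA with inhibitors and 2.5 mmol/l DTT; 15 µg protein was run on 10% SDS-PAGE and transferred to nitrocellulose. BRD4 or MYC primary antibodies were used at 1:1,000 overnight at 4 °C, HRP secondary 1:10,000, and GAPDH/β-actin as loading control. Detection was by chemiluminescence.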

[6] = biological target: T2, von Hippel-Lindau disease tumor suppressor/Bromodomain-containing protein 4 (Homo sapiens); assay: PROTAC activity at BRD4/VHL E3 ligase in human LS174T cells assessed as BRD4 mRNA level at 500 to 1000 nM for 24 hrs by RT-qPCR analysis; details: dose 500-1000 nM
Method in brief: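 LS174t cells were treated for 24 h, then total RNA was Trizol-extracted from 10^6 cells and integrity-checked. 0.7 µg RNA was reverse transcribed and SYBR-type qPCR run for 40 cycles (95 °C 15 s, 60 °C 60 s), with melt-curve control. MYC or BRD4 mRNA was normalised to PPIA and ACTB by the ΔΔCq method. Experiments were run at least three times; mean ± SD.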

[7] = biological target: T2, von Hippel-Lindau disease tumor suppressor/Bromodomain-containing protein 4 (Homo sapiens); assay: PROTAC activity at BRD4/VHL E3 ligase in human SW480 cells assessed as decrease in BRD4 protein degradation at 5 to 10 uM for 24 hrs by Western blot analysis; details: dose 5-10 µM
Method in brief: (§2)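 Eight CRC lines, including LS174t (RPMI 1640) and SW480 (DMEM/HamsF12), all with 10% FCS, were treated with PROTAC at 5 and 10 µM. BRD4 and MYC proteins were detected by immunoblot (RIPA lysate, 15 µg, 10% gel, primary 1:1,000 overnight at 4 °C), with GAPDH/β-actin as loading control.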

[8] = biological target: T2, von Hippel-Lindau disease tumor suppressor/Bromodomain-containing protein 4 (Homo sapiens); assay: PROTAC activity at BRD4/VHL E3 ligase in human HT-29 cells assessed as decrease in BRD4 protein degradation at 5 to 10 uM for 24 hrs by Western blot analysis; details: dose 5-10 µM; method in brief: as §1
[9] = biological target: T2, von Hippel-Lindau disease tumor suppressor/Bromodomain-containing protein 4 (Homo sapiens); assay: PROTAC activity at BRD4/VHL E3 ligase in human LS174T cells assessed as decrease in MYC protein expression at 5 to 10 uM for 24 hrs by Western blot analysis; details: dose 5-10 µM; method in brief: as §2
[10] = biological target: T2, von Hippel-Lindau disease tumor suppressor/Bromodomain-containing protein 4 (Homo sapiens); assay: PROTAC activity at BRD4/VHL E3 ligase in human SW480 cells assessed as decrease in MYC protein expression at 5 to 10 uM for 24 hrs by Western blot analysis; details: dose 5-10 µM; method in brief: as §2

Compound | Activity [1] | Activity [2] | Activity [3] | Activity [4] | Activity [5] | Activity [6] | Activity [7] | Activity [8] | Activity [9] | Activity [10]
Cc1sc2c(c1C)C(c1ccc(Cl)cc1)=N[C@@H](CC(=O)NCCCCNC(=O)COc1cccc3c1C(=O)N(C1CCC(=O)NC1=O)C3=O)c1nnc(C)n1-2 (stereo not given in full) | Active | Active | Active | inactive | – | – | – | – | – | –
Cc1ncsc1-c1ccc(CNC(=O)[C@@H]2C[C@@H](O)CN2C(=O)[C@@H](NC(=O)COCCOCCOCCNC(=O)C[C@@H]2N=C(c3ccc(Cl)cc3)c3c(sc(C)c3C)-n3c(C)nnc32)C(C)(C)C)cc1 | – | – | – | – | Dose-Dependent Effect | inactive | Active | Active | Active | Active
